Results from publication PMC6267549 (Clinical Pharmacokinetics, 2018).
Entries after “also recorded” stand apart in the source; their conditions may differ. Where two headings read alike, the source gives them in different places. One block for each molecule: values may come before it.

Experiments:
[1] = Effect of haemodialysis on semaglutide and SNAC exposure in subjects with ESRD; format: in vivo, human
Outline: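 ESRD subjects on haemodialysis three times weekly, started right after dosing (blood flow 500-600 mL/min, ultrafiltration 0-23 mL/min, low- or high-flux membranes). Semaglutide: observed AUC 144–148 h during day-16 dialysis divided by predicted AUC, with λz taken from inter-dialysis plasma levels at 76, 96, 120 and 144 h. SNAC: AUC4 on dialysis day 9 vs non-dialysis day 10, compared by log-scale linear model (dialysis, subject fixed).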

[2] = Semaglutide and SNAC urine bioanalysis / renal clearance; format: in vivo, human; conditions: for CLR: based on 0–36 h after the tenth dosing, geometric mean (CV)
Outline: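 Urine collected pre-dose day 1 and fractionated over set intervals on days 10–11 after the tenth dose, then stored at -20 °C. 1% Triton X-100 added, 1 part per 9 parts urine. Semaglutide and SNAC quantified by the plasma LC-MS/MS methods with ranges corrected by 1.111. Renal clearance derived over 0–36 h after the tenth dose.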

[3] = SNAC plasma pharmacokinetics after ten once-daily doses of oral semaglutide; format: in vivo, human; conditions: for tmax,Day10: median (minimum, maximum)
Outline: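 Oral tablets (300 mg SNAC) given once daily, 5 mg semaglutide days 1–5 then 10 mg days 6–10, with 120 mL water after >6 h fast and no intake for 30 min after. K3EDTA plasma sampled, including extra points within 24 h after last dose, stored at -20 °C. SNAC measured by LC-MS/MS after in-line solid-phase preparation against an analogue IS (5.00-2000 ng/mL, fivefold dilution above). AUC24 by linear trapezoid; Cmax and tmax observed.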

[4] = format: in vivo, human; conditions: once-daily oral semaglutide, not characterised in the trial
Outline: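 Ten once-daily oral doses given, 5 mg for 5 days then 10 mg for 5 days, fasted. Plasma sampled pre-dose and to 504 h after the last dose, K3EDTA, stored at -20 °C. Semaglutide measured by LC-MS/MS after protein precipitation (0.729-60.8 nmol/L, 1/concentration² weighting). t½ = ln(2)/λz, with λz from log-linear regression on the terminal phase.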

[5] = subcutaneous administration; rats; cited from earlier work
[6] = subcutaneous administration; monkeys; cited from earlier work
[7] = subcutaneous administration; humans; cited from earlier work
[8] = mild renal impairment vs normal renal function
[9] = moderate renal impairment vs normal renal function
[10] = severe renal impairment vs normal renal function

estimated ratio of AUC4 on day 9 during haemodialysis to AUC4 on day 10 ([1]; haemodialysis vs no haemodialysis): 0.95
CLR ([2]; ESRD (n = 11)): 0.01 (508.51) L/h
CLR ([2]; mild renal impairment (n = 12)): 0.08 (87.88) L/h
CLR ([2]; moderate renal impairment (n = 12)): 0.09 (92.63) L/h
CLR ([2]; normal renal function (n = 24)): 0.06 (104.33) L/h
CLR ([2]; severe renal impairment (n = 12)): 0.04 (98.22) L/h
AUC24,Day10 ([3]; ESRD (n = 11), after tenth dose, geometric mean (CV)): 1471.4 (27.0) nmol·h/L
tmax,Day10 ([3]; ESRD (n = 11), after tenth dose): 0.83 (0.17, 5.00) h
estimated ratio Cmax,Day10 ([3]; ESRD vs normal renal function): 0.79
estimated ratio of the AUC24,Day10 ([3]; ESRD vs normal renal function): 1.32
AUC24,Day10 ([3]; mild renal impairment (n = 12), after tenth dose, geometric mean (CV)): 1311.6 (31.5) nmol·h/L
tmax,Day10 ([3]; mild renal impairment (n = 12), after tenth dose): 0.58 (0.33, 2.50) h
estimated ratio Cmax,Day10 [3, 8]: 0.94
estimated ratio of the AUC24,Day10 [3, 8]: 1.19
AUC24,Day10 ([3]; moderate renal impairment (n = 12), after tenth dose, geometric mean (CV)): 1335.9 (34.6) nmol·h/L
tmax,Day10 ([3]; moderate renal impairment (n = 12), after tenth dose): 0.67 (0.33, 6.00) h
estimated ratio Cmax,Day10 [3, 9]: 0.70
estimated ratio of the AUC24,Day10 [3, 9]: 1.30
AUC24,Day10 ([3]; normal renal function (n = 24), after tenth dose, geometric mean (CV)): 1028.8 (29.2) nmol·h/L
tmax,Day10 ([3]; normal renal function (n = 24), after tenth dose): 0.75 (0.33, 3.00) h
Cmax ([3]; read-out: Cmax,Day10, ESRD (n = 11), after tenth dose, geometric mean (CV)): 936 nM
AUC24,Day10 ([3]; severe renal impairment (n = 12), after tenth dose, geometric mean (CV)): 1522.8 (31.8) nmol·h/L
tmax,Day10 ([3]; severe renal impairment (n = 12), after tenth dose): 0.67 (0.17, 1.00) h
estimated ratio Cmax,Day10 [3, 10]: 1.06
estimated ratio of the AUC24,Day10 [3, 10]: 1.49
Compound: O=C([O-])CCCCCCCNC(=O)c1ccccc1O.[Na+] [SNAC, sodium N-(8-[2-hydroxybenzoyl]amino) caprylate]

AUC144–148 h,dial/AUC144–148 h,pred (estimated ratio) ([1]; observed during haemodialysis (day 16) over predicted): 0.97
time to reach steady state (predicted) [4]: 4–5 weeks
Compound: CC[C@H](C)[C@H](NC(=O)[C@H](Cc1ccccc1)NC(=O)[C@H](CCC(=O)O)NC(=O)[C@H](CCCCNC(=O)COCCOCCNC(=O)COCCOCCNC(=O)CC[C@H](NC(=O)CCCCCCCCCCCCCCCCC(=O)O)C(=O)O)NC(=O)[C@H](C)NC(=O)[C@H](C)NC(=O)[C@H](CCC(N)=O)NC(=O)CNC(=O)[C@H](CCC(=O)O)NC(=O)[C@H](CC(C)C)NC(=O)[C@H](Cc1ccc(O)cc1)NC(=O)[C@H](CO)NC(=O)[C@H](CO)NC(=O)[C@@H](NC(=O)[C@H](CC(=O)O)NC(=O)[C@H](CO)NC(=O)[C@@H](NC(=O)[C@H](Cc1ccccc1)NC(=O)[C@@H](NC(=O)CNC(=O)[C@H](CCC(=O)O)NC(=O)C(C)(C)NC(=O)[C@@H](N)Cc1cnc[nH]1)[C@@H](C)O)[C@@H](C)O)C(C)C)C(=O)N[C@@H](C)C(=O)N[C@@H](Cc1c[nH]c2ccccc12)C(=O)N[C@@H](CC(C)C)C(=O)N[C@H](C(=O)N[C@@H](CCCNC(=N)N)C(=O)NCC(=O)N[C@@H](CCCNC(=N)N)C(=O)NCC(=O)O)C(C)C [semaglutide]
detection in urine ([2]; urine samples days 10–11, except one subject in the ESRD group): not detected in urine; also recorded: not generally detected
intact semaglutide in urine, of the administered dose [5]: less than 1%
intact semaglutide in urine [6]: not detected
intact semaglutide in urine, of the administered dose [7]: 3.1%
